Results pooled from the literature.
Protocols differ between the studies behind these lines.
Target: Serine/threonine-protein kinase 17B (STK17B, Homo sapiens, UniProt O94768)
Residues used in one study (O94768 1-372): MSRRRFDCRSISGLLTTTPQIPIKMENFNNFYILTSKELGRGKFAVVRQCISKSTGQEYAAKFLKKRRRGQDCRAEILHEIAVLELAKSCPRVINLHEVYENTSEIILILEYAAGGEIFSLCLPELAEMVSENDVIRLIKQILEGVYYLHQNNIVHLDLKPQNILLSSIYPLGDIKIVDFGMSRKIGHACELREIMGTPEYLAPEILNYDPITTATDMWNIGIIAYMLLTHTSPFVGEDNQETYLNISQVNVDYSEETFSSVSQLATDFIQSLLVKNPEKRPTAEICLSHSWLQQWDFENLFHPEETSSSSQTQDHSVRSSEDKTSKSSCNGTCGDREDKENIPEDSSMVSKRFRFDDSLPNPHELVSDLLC

read-out	action	method	tested at	quantity	value	SMILES
cell-free assay	–	competition with immobilised ligand	1 µM	remaining binding	100%	O=C(Nc1cccnn1)N1CC(C/C=C/c2cncc(Oc3ccc(C(F)(F)F)cn3)n2)C1
enzyme activity	–	–	23.5 nM	remaining activity	100%	Cc1ccc(C(=O)Nc2ccc(CN3CCN(C)CC3)c(C(F)(F)F)c2)cc1C#Cc1cnc2cccnn12
enzyme activity	inhibitor	radiometric	1 µM	remaining activity	92%	Cc1nn(CC(F)(F)F)cc1Nc1nccc(NCc2ccc(S(N)(=O)=O)cc2)n1
enzyme activity	inhibitor	–	1 µM	inhibition	-4%	CN1CC(Oc2cnc(C#N)cc2-c2ccn3nc(NC(=O)C4CC4)cc3c2)C1
thermal stability	–	DSF	10 µM	ΔTm	1 °C	CCN1CCC2(CC1)NC(=O)c1c(c3ccc(Cl)c(Cl)c3n1C)C2C#N (racemic)
enzyme activity	inhibitor	radiometric	1 µM	remaining activity	23%	NS(=O)(=O)c1ccc(CNc2nc(Nc3cccc(NC(=O)N4CCCC4)c3)ncc2Br)cc1
cell-free assay	–	competition with immobilised ligand	1 µM	remaining binding	100%	C[C@H](NC(=O)c1cnc2n1[C@](C)(Cc1ccc(C#N)cc1)C(=O)N2c1cc(Cl)c(F)c(Cl)c1)C(=O)NC1(c2ccccn2)CC1
enzyme activity	inhibitor	radiometric	1 µM	remaining activity	12%	Cc1nn(CC(F)(F)F)cc1Nc1ncc(Br)c(NCCc2cnc[nH]2)n1
enzyme activity	inhibitor	–	10 µM	inhibition	4%	CS(=O)(=O)Nc1cccc(-c2csc(NC(=O)CSc3nc4nccnc4c(=O)n3CCc3ccccc3)n2)c1
enzyme activity	inhibitor	–	1 µM	remaining activity	94%	COc1cc(Cl)c(C(=O)N[C@@H](CN[C@H]2CC[C@@H](N)CC2)Cc2ccc(C#N)cc2)cc1-c1ccc(CN[C@H](C)c2ccc(C)cc2)o1
cell-free assay	–	–	20 µM	remaining signal	94%	Nc1ncnc2occ(-c3ccc(NC(=O)Nc4cc(C(F)(F)F)ccc4F)cc3)c12
enzyme activity	inhibitor	–	10 µM	inhibition	11%	O=C(CSc1nc2nccnc2c(=O)n1CCc1ccccc1)Nc1nccs1
enzyme activity	inhibitor	radiometric	1 µM	remaining activity	5%	Cc1nn(CC(F)(F)F)cc1Nc1ncc(Br)c(NCCCNC(=O)C2CCC2)n1
cell-free assay	–	competition with immobilised ligand	1 µM	remaining binding	99%	Cc1nc(N2CC[C@@H](O)C2)ncc1-c1cc(C(F)(F)F)cc2[nH]ncc12
